Consider ten compounds from ChEMBL document CHEMBL4392884, “Sesquiterpene Lactones from Artemisia argyi: Absolute Configuration and Immunosuppressant Activity” (J Nat Prod, 2019).

One series deals with T-cell. Put plainly: Toxicity in anti-human CD3 and anti-human CD28 monoclonal antibody-stimulated human T lymphocytes assessed as induction of apoptosis at 3 times antiproliferative IC50 incubated for 48 hrs by annexin V-FITC and propidium iodide staining based FACS analysis. In general terms: In flow cytometry, cells or beads pass a laser one at a time.
As to `C=C1C(=O)O[C@H]2[C@H]1[C@@H](OC(C)=O)CC(C)=C1C[C@H]3O[C@@]3(C)[C@@H]12`, the Activity result was “Non-Toxic”.

In a further series the test system is T-cell. Put plainly: Immunosuppressant activity in human T lymphocytes assessed as inhibition of anti-human CD3 and anti-human CD28 monoclonal antibody-induced T lymphocyte proliferation incubated for 72 hrs by FACS analysis. Type of series: functional, cell-based. A digest of the protocol: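 Stimulated human T lymphocytes were exposed to compounds over 0.01−30 μg/mL. Proliferation was read by FACS, with forward and side scatter used to score antiproliferative activity and cytotoxicity together. Three independent experiments were run, expressed as mean ± standard deviation relative to the untreated, stimulated control.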
Broadly, the IC50 is the concentration that inhibits the measured activity by half. With `C=C1[C@@H](OC(C)=O)C[C@@H](O)[C@]2(C)CCC3=C(COC(C)=O)C(=O)O[C@@H]3[C@@H]12`, the IC50 is 13.8 µM. For the compound `C=C1C(=O)O[C@H]([C@@H]2C(=O)C=C[C@]2(C)O)[C@H]1CCC(C)=O` (relative stereo) [SECOTANAPARTHOLIDE B], the IC50 is 1 µM. `C=C1C(=O)O[C@@H]2[C@H]3C(C)=CC[C@@H](O)[C@]3(C)CC[C@@H]12` [SANTAMARIN]: the IC50 turned out to be 19.6 µM. Take `C=C1C(=O)O[C@H]2[C@H]1[C@@H](OC(C)=O)CC(C)=C1C[C@H]3O[C@@]3(C)[C@@H]12`: the IC50 is 1.9 µM. For `C=C1C(=O)O[C@H]2[C@H]1CC[C@@](C)(O)[C@]13O[C@H]1[C@H]1O[C@@]1(C)[C@H]23` [ARTECANIN], the IC50 is 2.7 µM. For `C=C1C(=O)O[C@H]([C@H]2C(=O)C=C[C@@]2(C)O)[C@H]1CCC(C)=O` (relative stereo), the IC50 came to 1.2 µM. Regarding `COc1ccc(-c2cc(=O)c3c(O)c(OC)c(O)cc3o2)cc1OC` [EUPATILIN], the IC50 stood at 11.7 µM.

For `C=C1C(=O)O[C@@H]2[C@@H]3[C@@]4(C=C[C@@]3(C)[C@@]3(C4)C(=O)O[C@@H]4[C@H]5C(C)=CC(=O)C5=C(C)C[C@H](OC(C)=O)[C@H]43)[C@](C)(O)CC[C@@H]12`, the IC50 is 3.2 µM.

Consider `COc1cc(-c2cc(=O)c3c(O)c(OC)c(O)cc3o2)ccc1O` [JACEOSIDINE], for which the IC50 was found to be 5.8 µM. Still for that read-out and setting: as for `C=C1C(=O)O[C@H]2[C@H]1CC[C@@](C)(O)[C@@]13O[C@@H]1[C@@H]1O[C@]1(C)[C@H]23`, the figure is 3.7 µM.
